Test [1] relates to Mus musculus. The test is described as follows: Anti-inflammatory activity in FVB mouse with zymosan-induced sterile peritonitis assessed as reduction in PMN infiltration in peritoneal inflammatory exudates at 10 ng, ip measured at 4 hrs dosed 10 mins before zymosan challenge by light microscopy and flow cytometry. The format is functional. The gist of the method: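 Male FVB mice, 6–8 weeks old, were dosed i.p. with 10 ng in saline with 0.1% EtOH, then zymosan 1 mg/mouse i.p. 10 min later. Peritoneal lavage was collected at 4 h in PBS without Ca/Mg. Leukocytes were enumerated by light microscopy and flow cytometry. Mean ± SEM, n = 4 mice per treatment.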
Background: Flow cytometry measures light scatter and fluorescence of single cells or particles in a stream.

For test [2], the species on record is Homo sapiens. In words: Inhibition of LTB4-induced cell adhesion to fibronectin in human primary PMN at 0.1 to 10 nM pre-incubated for 10 mins followed by LTB4 stimulation by flow cytometry. It counts as functional. Particulars: in the assay text read “flow chamber assay with microscopy” for “flow cytometry”. A digest of the protocol: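 Purified human PMN were pretreated 10 min at room temperature, then stimulated with 10 nM LTB4 for 10 min at room temperature. Cells at 1 × 10^6/mL were perfused over fibronectin-coated chambers at 0.5 mL/min for 5 min. Adherent cells were counted in six random fields by imaging. Three independent experiments; paired t test versus vehicle.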

For test [3], the species on record is Homo sapiens. The test is described as follows: Inhibition of IL8-induced chemotaxis of human primary PMN at 0.01 to 100 nM pre-incubated for 15 mins followed by IL8 stimulation by PrestoBlue fluorescence assay.
For test [4], the system named is Mus musculus. In words: Anti-inflammatory activity in FVB mouse with zymosan-induced sterile peritonitis assessed as reduction in PGF2alpha in peritoneal inflammatory exudates at 10 ng, ip dosed 10 mins before zymosan challenge by LC-MS/MS based targeted lipid mediator metabololipidomics. The format is functional. A digest of the protocol: (§1)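 Male FVB mice, 6–8 weeks old, received 10 ng i.p. in saline with 0.1% EtOH as vehicle, then zymosan 1 mg/mouse i.p. 10 min later. Peritoneal lavage was taken at 4 h in PBS without Ca/Mg. Eicosanoids were measured by LC/MS-MS after solid-phase extraction, identified with at least six diagnostic ions and quantified against linear calibration curves. Mean ± SEM, n = 4 mice per group.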

Test [5] has as its system Mus musculus. In words: Anti-inflammatory activity in FVB mouse with zymosan-induced sterile peritonitis assessed as reduction in PGD2 in peritoneal inflammatory exudates at 10 ng, ip dosed 10 mins before zymosan challenge by LC-MS/MS based targeted lipid mediator metabololipidomics. It counts as functional. The gist of the method:
as §1

For test [6], the species on record is Homo sapiens. The test is described as follows: Inhibition of LTB4-induced chemotaxis of human primary PMN at 0.01 to 100 nM pre-incubated for 15 mins followed by LTB4 stimulation by PrestoBlue fluorescence assay.
In test [7] the test system is Mus musculus. The test is described as follows: Anti-inflammatory activity in FVB mouse with zymosan-induced sterile peritonitis assessed as reduction in TXB2 in peritoneal inflammatory exudates at 10 ng, ip dosed 10 mins before zymosan challenge by LC-MS/MS based targeted lipid mediator metabololipidomics. The format is functional. The gist of the method: as §1
Test [8] can be described thus: Inhibition of IL8-induced chemotaxis of human primary PMN at 0.01 to 100 nM pre-incubated for 15 mins followed by IL8 stimulation by PrestoBlue fluorescence assay.
The nature of test [9]: Inhibition of LTB4-induced chemotaxis of human primary PMN at 0.01 to 100 nM pre-incubated for 15 mins followed by LTB4 stimulation by PrestoBlue fluorescence assay.

Here are results for two molecules from ChEMBL document CHEMBL3352688, “Synthesis and anti-inflammatory and pro-resolving activities of 22-OH-PD1, a monohydroxylated metabolite of protectin D1” (2014).

Activity calls are given as the source filed them. No cut-off for these calls is given here.

As to `CC/C=C\C[C@H](O)\C=C/C=C/C=C/[C@H](O)C/C=C\C/C=C\CCC(=O)O`, the “inhibition (INH)” value in the test on Mus musculus [1] stood at 54%. For the same molecule, the inhibition result in the test listed under Homo sapiens [2], in the test listed under Homo sapiens [3], with Mus musculus [4], in the test on Mus musculus [5], in the test filed under Homo sapiens [6] and in the test with Mus musculus [7] was “Active” throughout.

For `O=C(O)CC/C=C\C/C=C\C[C@@H](O)/C=C/C=C/C=C\[C@@H](O)C/C=C\CCO`, the “inhibition (INH)” value in the test with Mus musculus [1] stood at 43%; in test [8], 23%; with Mus musculus [4], 43%; with Mus musculus [5] it was 27%; in test [9], 19%; in the test with Mus musculus [7], 48%. The inhibition result in the test listed under Homo sapiens [2] was “Active”.
